Measured values from publication PMC7528620 (Clinical cancer research : an official journal of the …, 2019).
Marks after values point to notes of the source that are not given here.

Legend:
[1] = molecular target: CYP3A4 (Homo sapiens, UniProt P08684); assay: In vitro metabolism studies; type: in vitro ADME
[2] = test system: advanced malignancies; assay: Objective response assessment, study INCB 54329-101; type: in vivo, human
Outline: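 Open-label phase 1/2 monotherapy study in adults (≥18 y) with relapsed/refractory advanced malignancies and ECOG ≤1. Oral dosing was 15–30 mg QD or 15–25 mg BID, continuous or intermittent (5/2, 4/3, 7/7 days on/off), in 21-day cycles. Part 2 used intrapatient titration from 20 mg BID. Response was assessed with malignancy-specific criteria in patients with ≥1 dose, measurable/evaluable baseline disease and ≥1 post-baseline assessment.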

[3] = test system: patients with advanced malignancies; assay: Safety and tolerability, phase 1/2 study INCB 54329-101; type: in vivo; conditions: for TRAEs (any): all treatment groups; for TRAE thrombocytopenia: incl. platelet counts decreased
[4] = Plasma pharmacokinetics, study INCB 54329-101; type: in vivo, human
Outline: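 Plasma PK used noncompartmental analysis in patients given ≥1 dose with ≥1 PK sample. Oral dosing was 15–30 mg QD or 15–25 mg BID, continuous or intermittent; the first 3 patients also received a single 5-mg PK dose at day 0. Steady-state oral clearance (CLss/F) and terminal half-life are reported as mean with SD.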

[5] = molecular target: CYP2C19 (Homo sapiens, UniProt P33261); assay: In vitro metabolism studies; type: in vitro ADME
Chain of CYP2C19 (P33261 whole entry): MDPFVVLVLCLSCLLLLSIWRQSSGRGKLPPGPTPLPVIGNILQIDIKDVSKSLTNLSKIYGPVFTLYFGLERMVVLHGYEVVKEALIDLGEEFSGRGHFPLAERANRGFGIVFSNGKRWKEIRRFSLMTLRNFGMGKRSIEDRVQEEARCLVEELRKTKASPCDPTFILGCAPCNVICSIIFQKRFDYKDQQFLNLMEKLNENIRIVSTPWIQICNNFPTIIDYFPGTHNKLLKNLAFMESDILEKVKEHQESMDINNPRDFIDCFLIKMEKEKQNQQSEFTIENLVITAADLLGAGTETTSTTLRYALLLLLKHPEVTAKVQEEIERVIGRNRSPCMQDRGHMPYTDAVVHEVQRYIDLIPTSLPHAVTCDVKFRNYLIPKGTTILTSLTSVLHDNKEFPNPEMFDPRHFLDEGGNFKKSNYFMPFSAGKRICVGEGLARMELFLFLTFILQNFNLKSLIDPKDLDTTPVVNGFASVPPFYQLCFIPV

[6] = Plasma pharmacokinetics, study INCB 57643-101; type: in vivo, human; conditions: for half-life: human, plasma
Outline: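 Plasma PK used noncompartmental analysis in patients given ≥1 dose with ≥1 PK sample, dosed orally at 8, 12 or 16 mg QD continuously. Steady-state oral clearance (CLss/F) and terminal half-life are reported as mean with SD.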

[7] = Effect of a high-fat meal on PK of INCB057643; type: in vivo, human
Outline: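 Steady-state plasma PK was compared within 12 patients, each dosed orally once daily in the fasted state and with a high-fat meal. Parameters (Tmax, Cmax, AUCtau) came from noncompartmental analysis. The fed/fasted ratio of geometric means is reported with its 90% CI.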

[8] = test system: patients with advanced malignancies; assay: Safety and tolerability, phase 1/2 study INCB 57643-101; type: in vivo; conditions: for TRAEs (any): all treatment groups; for TRAE thrombocytopenia: incl. platelet counts decreased
[9] = test system: coagulation factor VII (Factor VII); assay: Olink multiplex proximity extension assay of patient plasma; type: in vivo, human; conditions: cycle 1 day 8
Outline: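 Plasma from 80 patients dosed orally at 8, 12 or 16 mg QD was collected at baseline (cycle 1 day 1) and on treatment (cycle 1 day 8, cycle 2 day 1, cycle 4 day 1). About 1,012 proteins were profiled by multiplex proximity extension assay. Factor VII is expressed as fold-change versus baseline.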

[10] = test system: advanced malignancies; assay: Objective response assessment, study INCB 57643-101; type: in vivo, human; conditions: for reduction in spleen size by manual palpation: one MF patient
Outline: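 Open-label phase 1/2 study in adults (≥18 y) with relapsed/refractory advanced malignancies. Oral dosing was 8–16 mg QD, continuous, as monotherapy (escalation; expansion at 12 mg QD) or from 8 mg QD combined with standard-of-care agents, in 21- or 28-day cycles. Response was assessed with malignancy-specific criteria in patients with ≥1 dose, measurable/evaluable baseline disease and ≥1 post-baseline assessment.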

[11] = test system: patients with advanced solid tumors; conditions: 36 patients with advanced solid tumors; cited from earlier work
[12] = Part 2 TGA, 12 mg QD, 86 patients
[13] = Part 3, 8 mg QD in combination with SOC agents, 13 patients

Chain of CYP3A4 (P08684 whole entry): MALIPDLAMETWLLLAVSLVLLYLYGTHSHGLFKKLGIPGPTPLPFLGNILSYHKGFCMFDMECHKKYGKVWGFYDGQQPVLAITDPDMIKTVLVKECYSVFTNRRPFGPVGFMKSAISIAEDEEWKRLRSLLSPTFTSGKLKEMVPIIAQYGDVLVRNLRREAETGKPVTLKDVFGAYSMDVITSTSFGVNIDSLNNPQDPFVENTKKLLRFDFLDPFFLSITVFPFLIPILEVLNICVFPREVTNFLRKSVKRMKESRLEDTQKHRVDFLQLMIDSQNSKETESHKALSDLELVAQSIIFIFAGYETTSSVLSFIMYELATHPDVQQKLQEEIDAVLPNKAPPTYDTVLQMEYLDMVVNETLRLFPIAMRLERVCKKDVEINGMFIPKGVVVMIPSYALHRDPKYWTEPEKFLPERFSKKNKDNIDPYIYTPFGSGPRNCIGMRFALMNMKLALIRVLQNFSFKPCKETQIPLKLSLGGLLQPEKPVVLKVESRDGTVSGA

Cc1noc(C)c1-c1ccc2[nH]c(=O)n3c2c1OC[C@@H]3c1ccccn1 [INCB054329]
metabolism by CYP3A4 [1]: metabolized | confirmed clinical response ([2]; 69 patients): none and no confirmed clinical responses | patients with stable disease as best response ([2]; all with solid tumors): Twenty-one | patients who maintained SD for ≥6 months ([2]; in vivo): 4 patients | discontinuation, primary reason disease progression ([2]; n = 69): 53 (77) n (%) | patients with ≥1 any grade TRAE ([3]; 69 enrolled patients): 78% | MTD per protocol ([3]; Part 1 TGA): not reached | DLTs ([3]; Part 1 TGA, both grade 4 thrombocytopenia at 30 mg QD and 22.5 mg BID): 2 DLTs | DLTs ([3]; Part 1 TGB, 20 mg BID): No DLTs | TRAEs leading to dose interruptions ([3]; Part 1 TGB, due to grade 3 hyperglycemia): 2 patients | tolerability of the 20 mg BID starting dose ([3]; Part 2 dose titration): not tolerated | patients requiring dose interruption due to TRAEs ([3]; Part 2 dose titration, 20 mg BID start, 11 patients): 45% | incidence of TRAE anemia ([3]; any grade): 10% | incidence of TRAE decreased appetite ([3]; any grade): 26% | incidence of TRAE fatigue ([3]; any grade): 29% | incidence of TRAE nausea ([3]; any grade): 35% | incidence of TRAE thrombocytopenia ([3]; any grade): 33% | incidence of TRAE vomiting ([3]; any grade): 10% | TRAEs (any) ([3]; any grade, n = 69): 54 (78) n (%) | TRAE anemia ([3]; any grade, n = 69): 7 (10) n (%) | TRAE decreased appetite ([3]; any grade, n = 69): 18 (26) n (%) | TRAE diarrhea ([3]; any grade, n = 69): 12 (17) n (%) | TRAE dysgeusia ([3]; any grade, n = 69): 9 (13) n (%) | TRAE fatigue ([3]; any grade, n = 69): 20 (29) n (%) | TRAE hyperglycemia ([3]; any grade, n = 69): 3 (4)^c n (%) | TRAE nausea ([3]; any grade, n = 69): 24 (35) n (%) | TRAE vomiting ([3]; any grade, n = 69): 7 (10) n (%) | TRAE thrombocytopenia ([3]; any grade, n = 69): 23 (33) n (%) | incidence of TRAE AST increased ([3]; grade ≥3): 4% | incidence of TRAE anemia ([3]; grade ≥3): 6% | incidence of TRAE hyperglycemia ([3]; grade ≥3): 3% | incidence of TRAE neutropenia ([3]; grade ≥3): 6% | TRAEs (any) ([3]; grade ≥3, n = 69): 16 (23) n (%) | TRAE anemia ([3]; grade ≥3, n = 69): 4 (6) n (%) | TRAE decreased appetite ([3]; grade ≥3, n = 69): 0 (0) n (%) | TRAE diarrhea ([3]; grade ≥3, n = 69): 0 (0) n (%) | TRAE dysgeusia ([3]; grade ≥3, n = 69): 0 (0) n (%) | TRAE fatigue ([3]; grade ≥3, n = 69): 0 (0) n (%) | TRAE hyperglycemia ([3]; grade ≥3, n = 69): 2 (3) n (%) | TRAE nausea ([3]; grade ≥3, n = 69): 1 (1) n (%) | TRAE vomiting ([3]; grade ≥3, n = 69): 1 (1) n (%) | TRAE thrombocytopenia ([3]; grade ≥3, n = 69): 9 (13) n (%) | deaths deemed treatment-related ([3]; in vivo): none | discontinuation, primary reason adverse event ([3]; n = 69): 2 (3) n (%) | discontinuation, primary reason death ([3]; n = 69): 1 (1) n (%) | TRAEs leading to dose interruptions ([3]; overall): 29% | TRAEs leading to dose reductions ([3]; overall): 7% | dose interruptions due to thrombocytopenia ([3]; overall): 17% | patients who discontinued treatment due to TRAEs ([3]; overall): 4% | serious TRAE anemia ([3]; overall): 2 patients | serious TRAE thrombocytopenia ([3]; overall): 4 patients | patients experiencing serious TRAEs ([3]; overall, n = 69): 7 patients | half-life ([4]; as summarised in discussion): < 5 h | oral clearance CLss/F, mean [SD] ([4]; overall, oral dosing, patients): 95.5 [135] L/h | terminal elimination half-life t1/2, mean [SD] ([4]; overall, oral dosing, patients): 2.24 [2.03] hours | metabolism by CYP2C19 [5]: metabolized

CN1C(=O)C(C)(C)Oc2c(-c3cn(C)c(=O)c4[nH]ccc34)cc(S(C)(=O)=O)cc21 [INCB057643]
half-life ([6]; oral): ~10 h | half-life ([6]; po): 11.1 h | oral clearance CLss/F, mean [SD] ([6]; overall, oral dosing, patients): 11.1 [4.97] L/h | fed vs. fasted geometric mean ratio of Cmax ([7]; 90% CI 0.78–1.01): 0.89 | fed vs. fasted geometric mean ratio of AUCtau ([7]; 90% CI 0.99–1.29): 1.13 | increase of geometric mean AUCtau by high-fat meal ([7]; fed vs fasted): 13% | lowering of geometric mean Cmax by high-fat meal ([7]; fed vs fasted): 11% | patients requiring dose interruptions and/or reductions due to AEs ([8]; 16 mg QD cohort, cycles 1 and 2): 50% | patients with ≥1 any grade TRAE ([8]; 134 enrolled patients): 86% | tolerability of the 16 mg QD dose ([8]; Part 1 TGA): not tolerated | DLTs ([8]; Part 1 TGA, grade 3 increased INR, 16 mg QD cohort of 8 patients): 1 DLT | TRAEs leading to dose interruptions ([8]; Part 2 TGA, 12 mg QD): 35% | TRAEs leading to dose reductions ([8]; Part 2 TGA, 12 mg QD): 11% | patients with a grade 3/4 TRAE [8, 12]: 36% | patients with a serious TRAE [8, 12]: 13% | patients with a grade 3/4 TRAE ([8]; Part 2 TGB, 12 mg QD, 5 patients): 40% | patients requiring dose interruption ([8]; Part 2 TGB, 12 mg QD, febrile neutropenia and thrombocytopenia): 20% | TRAEs leading to dose interruptions [8, 13]: 6 patients | TRAEs leading to dose reductions [8, 13]: 4 patients | incidence of TRAE anemia ([8]; any grade): 14% | incidence of TRAE decreased appetite ([8]; any grade): 22% | incidence of TRAE diarrhea ([8]; any grade): 16% | incidence of TRAE dysgeusia ([8]; any grade): 16% | incidence of TRAE fatigue ([8]; any grade): 30% | incidence of TRAE hyperglycemia ([8]; any grade): 13% | incidence of TRAE nausea ([8]; any grade): 30% | incidence of TRAE thrombocytopenia ([8]; any grade): 32% | incidence of TRAE vomiting ([8]; any grade): 16% | patients with treatment-related INR increased events ([8]; any grade): Seven | TRAEs (any) ([8]; any grade, n = 134): 115 (86) n (%) | TRAE anemia ([8]; any grade, n = 134): 19 (14) n (%) | TRAE decreased appetite ([8]; any grade, n = 134): 30 (22) n (%) | TRAE diarrhea ([8]; any grade, n = 134): 21 (16) n (%) | TRAE dysgeusia ([8]; any grade, n = 134): 22 (16) n (%) | TRAE fatigue ([8]; any grade, n = 134): 40 (30) n (%) | TRAE hyperglycemia ([8]; any grade, n = 134): 18 (13) n (%) | TRAE nausea ([8]; any grade, n = 134): 40 (30) n (%) | TRAE vomiting ([8]; any grade, n = 134): 21 (16) n (%) | TRAE thrombocytopenia ([8]; any grade, n = 134): 43 (32) n (%) | MTD per protocol definition ([8]; at 16 mg QD): not reached | incidence of TRAE INR increased ([8]; grade ≥3): 2% | incidence of TRAE anemia ([8]; grade ≥3): 10% | incidence of TRAE dehydration ([8]; grade ≥3): 2% | incidence of TRAE diarrhea ([8]; grade ≥3): 2% | incidence of TRAE hyperglycemia ([8]; grade ≥3): 3% | incidence of TRAE hyponatremia ([8]; grade ≥3): 2% | incidence of TRAE nausea ([8]; grade ≥3): 2% | incidence of TRAE syncope ([8]; grade ≥3): 2% | incidence of TRAE vomiting ([8]; grade ≥3): 2% | TRAEs (any) ([8]; grade ≥3, n = 134): 48 (36) n (%) | TRAE anemia ([8]; grade ≥3, n = 134): 14 (10) n (%) | TRAE decreased appetite ([8]; grade ≥3, n = 134): 0 (0) n (%) | TRAE diarrhea ([8]; grade ≥3, n = 134): 2 (2) n (%) | TRAE dysgeusia ([8]; grade ≥3, n = 134): 0 (0) n (%) | TRAE fatigue ([8]; grade ≥3, n = 134): 1 (1) n (%) | TRAE hyperglycemia ([8]; grade ≥3, n = 134): 4 (3) n (%) | TRAE nausea ([8]; grade ≥3, n = 134): 2 (2) n (%) | TRAE vomiting ([8]; grade ≥3, n = 134): 2 (2) n (%) | TRAE thrombocytopenia ([8]; grade ≥3, n = 134): 24 (18) n (%) | deaths deemed related to treatment ([8]; human, in vivo): 2 deaths | deaths during the study ([8]; human, in vivo): 17 deaths | discontinuation, primary reason adverse event ([8]; n = 134): 20 (15) n (%) | discontinuation, primary reason death ([8]; n = 134): 9 (7) n (%) | patients requiring dose reductions ([8]; overall): 11% | patients who discontinued treatment due to TRAEs ([8]; overall): 11% | Factor VII mean [SEM] fold decrease vs. baseline ([9]; 8 mg): −0.32 [0.10] | Factor VII mean [SEM] fold decrease vs. baseline ([9]; 12 mg): −0.53 [0.14] | Factor VII mean [SEM] fold decrease vs. baseline ([9]; 16 mg): −0.53 [0.33] | patients with objective responses ([10]; 134 patients): 6 patients | patients who maintained SD for ≥6 months ([10]; all with solid tumors): 6 patients | duration of complete response ([10]; follicular lymphoma patient, 8 mg QD, ongoing at data cutoff): > 2 years | patients with SD as best response ([10]; in vivo): Twenty-seven | patients with progressive disease as best response ([10]; in vivo): Forty-one | discontinuation, primary reason disease progression ([10]; n = 134): 76 (57) n (%) | reduction in spleen size by manual palpation ([10]; 8 mg QD + ruxolitinib): 77% | reduction in spleen size by manual palpation ([10]; 12 mg QD monotherapy): 92.5%

Cc1noc(C)c1-c1cnc2c(-c3ccc(C(=O)O)cc3)cn([C@@H](C)c3ccccn3)c2c1 [PLX51107]
INR increase, patients [11]: 17%
